How the values were obtained:
[1] = biological target: T1, Mitogen-activated protein kinase 14 (Homo sapiens, UniProt Q16539); experiment: Inhibition of p38alpha MAPK (unknown origin) using ATF-2 as substrate after 1 hr by ELISA
[2] = biological target: Glycogen synthase kinase-3 beta (Homo sapiens, UniProt P49841); experiment: Competitive inhibition of human recombinant full length GSK3beta using YRRAAVPPSPSLSRHSSPHQ(pS)EDEEE as substrate preincubated with enzyme for 10 mins followed by substrate and 25 uM ATP addition measured after 60 mins by ADP-Glo luminescence assay
How it was run: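 Compounds in serial dilutions were preincubated with kinase for 10 min at rt. Substrate/ATP was then added and the reaction ran 60 min at rt. ADP-Glo reagent 60 min, detection reagent 30 min, then luminescence read (500 ms integration).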

[3] = biological target: T1, Mitogen-activated protein kinase 14; experiment: Inhibition of human recombinant p38alpha MAPK upto 10000 nM using Ulight-CFFKNIVTPRTPPPSQGK-amide as substrate measured after 30 mins by LANCE assay relative to control
Blood = experiment: Inhibition of LPS-induced TNFalpha production in human whole blood preincubated with compound for 15 mins followed by LPS addition measured after 2.5 hrs by ELISA; format: functional, tissue-based
[4] = biological target: Glycogen synthase kinase-3 alpha (Homo sapiens, UniProt P49840); experiment: Inhibition of human recombinant full length GSK3alpha using YRRAAVPPSPSLSRHSSPHQ(pS)EDEEE as substrate preincubated with enzyme for 10 mins followed by substrate and 25 uM ATP addition measured after 60 mins by ADP-Glo luminescence assay
How it was run: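 Recombinant human GSK3α at 0.50 ng/µL, 25 µM ATP, 0.2 µg/µL substrate G50-58, serial compound dilutions. Kinase was preincubated with compound 10 min at rt, then run 60 min at rt after substrate/ATP addition. ADP-Glo reagent 60 min, detection reagent 30 min, luminescence read. Uninhibited-kinase and ATP/substrate-only controls were included.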

[5] = Metabolic stability in human liver microsomes assessed as parent compound remaining after 180 mins by LC-MS analysis relative to control; format: ADME, Microsome; conditions: read-out: Stability
[6] = Metabolic stability in human liver microsomes assessed as parent compound remaining after 60 mins by LC-MS analysis relative to control; format: ADME, Microsome; conditions: read-out: Stability
[7] = Metabolic stability in human liver microsomes assessed as parent compound remaining after 30 mins by LC-MS analysis relative to control; format: ADME, Microsome; conditions: read-out: Stability
[8] = Metabolic stability in human liver microsomes assessed as parent compound remaining after 240 mins by LC-MS analysis relative to control; format: ADME, Microsome; conditions: read-out: Stability
[9] = Metabolic stability in human liver microsomes assessed as parent compound remaining after 10 mins by LC-MS analysis relative to control; format: ADME, Microsome; conditions: read-out: Stability
[10] = Metabolic stability in human liver microsomes assessed as parent compound remaining after 120 mins by LC-MS analysis relative to control; format: ADME, Microsome; conditions: read-out: Stability
[11] = Metabolic stability in human liver microsomes assessed as parent compound remaining after 20 mins by LC-MS analysis relative to control; format: ADME, Microsome; conditions: read-out: Stability
[12] = Drug uptake in RjOrl:Swiss CD-1 mouse brain at 10 mg/kg, iv administered as single dose measured after 2 hrs by LC-MS analysis; format: ADME, organism-based; conditions: read-out: Drug uptake
How it was run: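 Adult male RjOrl:Swiss CD-1 mice got one intravenous dose of 10 mg/kg. Plasma was sampled at 10, 30 and 120 min. After the last sample the mice were sacrificed and brains dissected. Blood and brain samples were prepared and analysed by LC-MS for parent and sulfoxide metabolite; brain levels reported as ng/g.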

Homo sapiens = organism: Homo sapiens; experiment: Selectivity ratio, Ratio of IC50 for human recombinant full length GSK3beta to IC50 for p38alpha MAPK (unknown origin)
How it was run: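 GSK3β was measured by ADP-Glo using 0.58 ng/µL recombinant human enzyme, 25 µM ATP and 0.2 µg/µL substrate peptide G50-58. Kinase was preincubated with serial compound dilutions for 10 min at rt, then reacted for 60 min at rt, with luminescence read-out. p38α inhibition was measured by ELISA.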

T1 sequence (Q16539 whole entry): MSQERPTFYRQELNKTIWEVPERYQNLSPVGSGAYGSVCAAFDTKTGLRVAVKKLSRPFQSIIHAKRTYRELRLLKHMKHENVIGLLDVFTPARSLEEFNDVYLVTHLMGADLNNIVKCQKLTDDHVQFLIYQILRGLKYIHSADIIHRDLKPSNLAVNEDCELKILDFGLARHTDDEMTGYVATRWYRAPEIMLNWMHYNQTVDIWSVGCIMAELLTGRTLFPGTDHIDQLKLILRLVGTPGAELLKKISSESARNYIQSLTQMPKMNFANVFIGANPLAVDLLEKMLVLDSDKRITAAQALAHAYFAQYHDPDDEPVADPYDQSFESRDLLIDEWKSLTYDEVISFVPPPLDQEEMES
Glycogen synthase kinase-3 alpha, sequence (P49840 whole entry): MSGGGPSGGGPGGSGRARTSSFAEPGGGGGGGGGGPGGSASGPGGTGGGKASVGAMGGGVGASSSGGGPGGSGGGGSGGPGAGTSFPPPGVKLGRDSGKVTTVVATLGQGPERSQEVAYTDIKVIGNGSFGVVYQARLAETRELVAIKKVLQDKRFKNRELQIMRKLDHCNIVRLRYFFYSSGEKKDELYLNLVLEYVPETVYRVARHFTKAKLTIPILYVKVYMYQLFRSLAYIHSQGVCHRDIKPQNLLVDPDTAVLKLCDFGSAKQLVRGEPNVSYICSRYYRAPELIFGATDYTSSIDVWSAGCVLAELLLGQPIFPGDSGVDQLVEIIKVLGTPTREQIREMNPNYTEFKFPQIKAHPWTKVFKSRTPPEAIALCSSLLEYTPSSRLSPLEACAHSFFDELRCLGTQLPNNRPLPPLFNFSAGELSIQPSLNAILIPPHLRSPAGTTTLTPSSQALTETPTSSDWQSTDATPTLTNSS
Glycogen synthase kinase-3 beta, sequence (P49841 whole entry): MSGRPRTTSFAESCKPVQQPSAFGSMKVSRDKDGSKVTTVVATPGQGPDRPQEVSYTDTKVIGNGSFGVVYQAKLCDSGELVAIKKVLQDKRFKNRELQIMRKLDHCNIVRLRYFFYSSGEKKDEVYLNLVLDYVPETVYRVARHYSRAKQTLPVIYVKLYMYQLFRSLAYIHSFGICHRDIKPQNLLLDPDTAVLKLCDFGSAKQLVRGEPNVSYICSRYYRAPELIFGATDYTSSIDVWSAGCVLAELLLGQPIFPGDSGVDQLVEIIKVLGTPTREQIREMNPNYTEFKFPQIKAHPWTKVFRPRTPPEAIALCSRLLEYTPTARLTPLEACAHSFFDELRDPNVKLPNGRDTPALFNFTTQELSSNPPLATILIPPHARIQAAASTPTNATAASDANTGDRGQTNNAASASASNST

SMILES | IC50 [1] | IC50 [2] | other results
COc1cc(CC(=O)Nc2cc(-c3[nH]c(SC)nc3-c3ccc(F)cc3)ccn2)cc(OC)c1OC | 13 nM | 510 nM | –
O=C(Nc1cc(-c2[nH]c(CCc3ccccc3)nc2-c2ccc(F)cc2)ccn1)C1CC1 | 20 nM | 133 nM | –
CSc1nc(-c2ccc(F)cc2)c(-c2ccnc(NC(=O)c3ccccn3)c2)[nH]1 | 42 nM | > 10000 nM | –
CSc1nc(-c2ccc(F)cc2)c(-c2ccnc(NCC3CC3)c2)[nH]1 | 14 nM | > 10000 nM | –
CSc1nc(-c2ccc(F)cc2)c(-c2ccnc(NC(=O)c3ccoc3)c2)[nH]1 | 22 nM | 3650 nM | –
CSc1nc(-c2ccc(F)cc2)c(-c2ccnc(NC(=O)C3CC3)c2)n1C | 222 nM | 638 nM | –
CSc1nc(-c2ccc(F)cc2)c(-c2ccnc(NC(=O)CN3CCCC3=O)c2)[nH]1 | 23 nM | 126 nM | –
O=C(Nc1cc(-c2[nH]c(-c3ccccc3)nc2-c2ccc(F)cc2)ccn1)C1CC1 | 27 nM | 570 nM | –
C[S+]([O-])c1nc(-c2ccc(F)cc2)c(-c2ccnc(NC(=O)C3CCC3)c2)[nH]1 (centres undefined) | 29 nM | 428 nM | –
CSc1nc(-c2ccc(F)cc2)c(-c2ccnc(NC(=O)C3CCCO3)c2)[nH]1 (centres undefined) | 28 nM | 527 nM | –
O=C(Nc1cc(-c2[nH]c(-c3ccco3)nc2-c2ccc(F)cc2)ccn1)C1CC1 | 18 nM | 156 nM | –
Cc1nc(-c2ccc(F)cc2)c(-c2ccnc(NC(=O)C3CC3)c2)[nH]1 | 19 nM | 53 nM | –
COc1ccc(CCC(=O)Nc2cc(-c3[nH]c(SC)nc3-c3ccc(F)cc3)ccn2)cc1 | 55 nM | 542 nM | –
Cc1ncc(-c2ccnc(NC(=O)C3CC3)c2)[nH]1 | – | 1680 nM | inhibition [3]: 1%
CSc1nc(-c2ccc(F)cc2)c(-c2ccnc(NC(=O)C3(C(F)(F)F)CC3)c2)[nH]1 | 184 nM | > 10000 nM | –
C[S+]([O-])c1ccc(-c2nc(-c3ccc(F)cc3)c(-c3ccncc3)[nH]2)cc1 (centres undefined) [SB-203580] | – | – | IC50 (Blood): 3200 nM
CSc1nc(-c2ccc(F)cc2)c(-c2ccnc(NC(=O)C3CCCC3)c2)[nH]1 | 40 nM | 136 nM | –
O=C(Nc1cc(-c2[nH]c(SCc3ccccc3)nc2-c2ccc(F)cc2)ccn1)C1CC1 | 41 nM | 229 nM | IC50 [4]: 853 nM
CSc1nc(-c2ccc(F)cc2)c(-c2ccnc(NC(=O)C3CC(=O)C3)c2)[nH]1 | 20 nM | 183 nM | –

SMILES | IC50 [1] | IC50 [2] | other results
CSc1nc(-c2ccc(F)cc2)c(-c2ccnc(NC(=O)[C@H]3C[C@H](Cl)C3)c2)[nH]1 | 38 nM | 395 nM | –
CSc1nc(-c2ccc(F)cc2)c(-c2ccnc(NC(=O)CC3CC3)c2)[nH]1 | 15 nM | 215 nM | –
COc1cc(CCC(=O)Nc2cc(-c3[nH]c(SC)nc3-c3ccc(F)cc3)ccn2)cc(OC)c1OC | 88 nM | 363 nM | IC50 [4]: 2050 nM
O=C(Nc1cc(-c2[nH]c(SCc3ccccc3)nc2-c2ccc(F)cc2)ccn1)C1CCCC1 | 20 nM | 663 nM | –
CSc1nc(-c2ccc(F)cc2)c(-c2ccnc(NC(=O)[C@@H]3C[C@H]3c3ccccc3)c2)[nH]1 (relative stereo) | 15 nM | 808 nM | –
CSc1nc(-c2ccc(F)cc2)c(-c2ccnc(NC(=O)C3CCC3)c2)[nH]1 | 27 nM | 132 nM | –
CSc1nc(-c2ccc(F)cc2)c(-c2ccnc(NC(C)=O)c2)[nH]1 | 45 nM | 152 nM | –
CSc1nc(-c2ccc(F)cc2)c(-c2ccnc(NC(=O)C3CCC(=O)C3)c2)[nH]1 (centres undefined) | 21 nM | 73 nM | –
CSc1nc(-c2ccc(F)cc2)c(-c2ccnc(NC(=O)[C@H]3C[C@@H](Cl)C3)c2)[nH]1 | 18 nM | 170 nM | –
O=C(Nc1cc(-c2[nH]c(Cc3ccccc3)nc2-c2ccc(F)cc2)ccn1)C1CC1 | 18 nM | 59 nM | remaining at 3 h [5]: 68.7%; remaining at 1 h [6]: 69.4%; remaining at 0.5 h [7]: 78.1%; remaining at 4 h [8]: 66.1%; remaining at 10 min [9]: 92.4%; remaining at 2 h [10]: 69.8%; IC50 [4]: 428 nM; remaining at 20 min [11]: 83.6%
CSc1nc(-c2ccc(F)cc2)c(-c2ccnc(NC(=O)CCc3ccc(C(F)(F)F)cc3)c2)[nH]1 | 27 nM | 956 nM | –
C[S+]([O-])c1nc(-c2ccc(F)cc2)c(-c2ccnc(NC(=O)C3CC3)c2)[nH]1 (centres undefined) | 44 nM | 236 nM | IC50 [4]: 1340 nM; concentration at 2 h [12]: 65.8 ng/g
COc1cccc(CCC(=O)Nc2cc(-c3[nH]c(SC)nc3-c3ccc(F)cc3)ccn2)c1 | 36 nM | 471 nM | –
O=C(Cc1ccc(F)cc1)Nc1cc(-c2[nH]c(SCc3ccccc3)nc2-c2ccc(F)cc2)ccn1 | 3 nM | 1500 nM | Ratio IC50 (Homo sapiens): > 500; remaining at 4 h [8]: 66%
CSc1nc(-c2ccc(F)cc2)c(-c2ccnc(NC(=O)Cc3ccc(C(F)(F)F)cc3)c2)[nH]1 | 29 nM | 3240 nM | –
CSc1nc(-c2ccnc(NC(=O)C3CC3)c2)c(-c2ccc(F)cc2)n1C | 1600 nM | 1780 nM | –
CC(=O)Nc1cc(-c2[nH]c(SCc3ccccc3)nc2-c2ccc(F)cc2)ccn1 | 51 nM | 560 nM | –
O=C(Nc1cc(-c2[nH]cnc2-c2ccc(F)cc2)ccn1)C1CC1 | 19 nM | 64 nM | –
COc1cc(CCC(=O)Nc2cc(-c3[nH]c(SCc4ccccc4)nc3-c3ccc(F)cc3)ccn2)cc(OC)c1OC | 61 nM | 1150 nM | –
